Bioassay records from PubChem.
The list is not random: actives were taken first. Their share in the collection is about 2.5%.
MC4R ag barr: agonists of human melanocortin 4 receptor (MC4R) beta-arrestin. P32245. U2OS MC4R beta-arrestin complementation, luminescence; percent of melanotan II response, DMSO zero. activation, % at 8.9 µM. actives 0.98% (n = 360,000). AID 540308;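 active = activation above a per-plate cutoff, the mean activation of sample wells on that plate plus 3 SD, cut at about 8% in these data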
Target sequence (P32245 whole entry, looked up): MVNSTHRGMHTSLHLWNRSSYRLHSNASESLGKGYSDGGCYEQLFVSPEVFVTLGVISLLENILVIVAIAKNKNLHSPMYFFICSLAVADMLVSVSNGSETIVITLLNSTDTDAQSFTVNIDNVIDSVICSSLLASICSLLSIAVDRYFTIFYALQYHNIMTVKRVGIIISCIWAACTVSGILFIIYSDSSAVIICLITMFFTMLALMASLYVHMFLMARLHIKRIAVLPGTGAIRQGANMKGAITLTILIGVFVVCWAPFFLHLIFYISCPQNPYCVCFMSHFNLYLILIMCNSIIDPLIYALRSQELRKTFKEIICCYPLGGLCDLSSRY
NALP1 yeast inh: blocks the NALP1 inflammasome reconstituted in yeast | S. cerevisiae NALP1/ASC/caspase-1 growth, X-gal OD620, 72 h | inhibition, % at 10 µM | actives 0.61% (n = 280,000) | AID 2071; in the data active = inhibition mostly above about 24%, no sharp cut-off; inactive = mostly below about 32%
Bfl-1 A1 inh: inhibitors of the anti-apoptotic protein A1, read as caspase activation; MEF A1-2A-BIM cells, Caspase-Glo 3/7 luminescence, 3 h; percent of clofoctol response, vehicle zero; caspase activation, % (concentration not given with the values); actives 0.066% (n = 330,000); AID 2462;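 active = over half of replicate activation scores above 10%, or exactly half above 10 with the replicate mean above 10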
MC4R antagonist: human MC4R antagonism in cAMP assay. inhibition, % at 6.5 µM. P32245. MC4R-expressing cells, MTII-stimulated cAMP, LANCE TR-FRET. actives 0.48% (n = 360,000);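 active = inhibition above its plate's cutoff, the mean of tested wells on that plate plus 3 SD, cut at about 29% in these data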;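 also: 0% = Melanotan II alone and 100% = Melanotan II plus saturating MCL0020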
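Material: U2OS-MC4R stable cell line | Reagent: Melanotan II challenge after compound preincubation | Doses: One concentration, 6.5 µM nominal | Incubation: 30-min compound preincubation, 1-h Melanotan II challenge, 1-h detection, room temperature | Signal: TR-FRET cAMP assay | Replicates: One well per compound, no replicates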
TbMetRS inhib: Trypanosoma brucei MetRS inhibition | purified T. brucei MetRS, ATP depletion, Kinase-Glo luminescence | inhibition, % at 11.9 µM | AID 624268 | actives 0.4% (n = 360,000);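 active = inhibition above a per-plate cutoff of the control wells' mean inhibition plus 3 SD, cut at about 5.5% in these data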;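 also: 0% = DMSO wells median and 100% = median of wells with control inhibitor compound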
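assay system = parasite MetRS enzyme | timing = 15 min preincubation, 2 h reaction, all 25 °C | evaluation = percent inhibition relative to median high and low control wells | medium = HEPES buffer containing pyrophosphatase, BSA, spermine, DTT | compound = single dose, 11.9 µM final nominal, 0.9% final DMSO | detection = Kinase-Glo luminescence, ATP depletion format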
NALP3 yeast inh: NALP3 inhibition in yeast | inhibition, % at 10 µM | actives 0.39% (n = 330,000) | Yeast reconstituted NLRP3/ASC/caspase-1, beta-gal luminescence, 24 h;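 active = inhibition of 50% or more; inactive = inhibition below 50%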;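 also: plate controls were induced DMSO wells for no effect and uninduced yeast grown without galactose for full effect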
* marks the source's active call; other numbers are inactive results; · = no result shown; ! = repeats disagree.

SMILES	MC4R ag barr	NALP1 yeast inh	Bfl-1 A1 inh	MC4R antagonist	TbMetRS inhib	NALP3 yeast inh
COC(=O)CSc1cc(SCC(=O)OC)c(C#N)c(SCC(=O)OC)c1	-1	6	0	14	0	5
NC(Cc1ccc(Cl)cc1)c1csc(NC(=O)NCC2CCCCC2)n1 (centres undefined)	8.5*	·	·	8	0	·
Fc1ccc(-c2ccc3c(c2)C2CC3CCN2)cc1 (centres undefined)	3	·	·	1	-1	·
COc1cc(OC)cc(C(=O)/C=C2\Sc3ccccc3N2C)c1	-2	2	-2	19	0	25
Cc1ccc(C(=O)N/C(=C\c2ccco2)C(=O)NCCN2CCOCC2)cc1C	8.4*	6	0	-4	0	6
Cc1cccc(-n2ncc3c(N4CCCC4)ncnc32)c1	-1	-82	-8	4	-1	36
O=C1NC[C@@H](c2ccccc2)OC(=O)[C@H](Cc2ccc(F)cc2)C/C=C\C[C@H]1CC(=O)N(CCO)Cc1ccccc1	-2	·	-1	15	0	18
Nc1ccc2nc(SCC(=O)N3CCOCC3)sc2c1	1	40*	0	13	0	14
Cc1cccc(C)c1C(OCCN(C)C)C1CCCCC1 (centres undefined)	4	51*	1	16	0	12
N#CC1(NC(=O)COc2ccc(S(=O)(=O)N3CCCC3)cc2[N+](=O)[O-])CCCCC1	-4	·	1	-9	0	2
COc1cnc(-c2ccccn2)nc1Oc1ccccc1	-2	21*	0	6	-1	12
CNS(=O)(=O)c1cccc(C(=O)OC2CCOC2=O)c1 (centres undefined)	-2	-18	0	-4	0	16
CC(C)NC(=O)c1ccc2sc([C@H]3C[C@H](O)[C@@H](CO)O3)nc2c1	0	·	·	-3	0	·
CCS(=O)(=O)Nc1ccc(NC(C)=O)cc1	-2	36*	2	5	0	10
COC(=O)Cn1cc(S(=O)(=O)NCc2ccc(C)cc2)c2cc([N+](=O)[O-])ccc21	-2	-7	0	6	-1	12
COc1cccc(-c2sc3ccc(OC)cc3c2-c2ccc(OCCN3CCCC3)cc2)c1	27*	·	·	11	-1	·
O=C(O)c1ccc([N+](=O)[O-])c(CS(=O)(=O)c2ccc(Cl)cc2)c1	-2	-4	2	7	-1	15
Cc1ccc(S(=O)c2snnc2C)cc1 (centres undefined)	-1	-13	0	-7	-1	-21
Cc1ccc(S(=O)(=O)N2CCN(C(=O)COC(=O)CCOc3ccccc3C)CC2)c(C)c1	-2	·	·	-3	0	18
COc1ccc(CNC[C@@H](CCCCN(C)Cc2ccc(OC)cc2)N2C[C@H](c3ccccc3)N(CCc3ccc(Cl)c(Cl)c3)C(=O)C2=O)cc1	25*	8	2	30*	0	13
CSC[C@@H]1NC(=S)N(c2ccc(C)cc2)C1=O	3	76*	23*	8	-1	-1
Cc1ccc2nc(-c3ccc(NC(=O)CSc4ccccc4)cc3)[nH]c2c1	9.0*	38	-4	10	1	9
COc1cc(C(=O)OCC(=O)NCc2ccc(F)cc2)ccc1OCC(C)C	8.3*	-8	-1	-8	0	21
O=S(=O)(N/N=C\c1c(F)cccc1Cl)c1ccc(Cl)cc1	-3	1	0	1	-1	16
COc1ccc(C2SCC(=O)N2c2c(C)n(C)n(-c3ccccc3)c2=O)cc1 (centres undefined)	0	6	-1	-1	-1	1
C[C@]12CC[C@H](O)CC1=C[C@H](O)C1C2CC[C@@]2(C)C1CC[C@@]2(O)C#Cc1ccc(CN)cc1 (some centres undefined)	-3	·	·	-1	0	·
CCCCN1/C(=C/c2ccc3ccccc3[n+]2CC)Sc2ccccc21	0	10	·	-14	0	14
COc1ccc(S(=O)(=O)n2[nH]c(=O)c(CCO)c2C)cc1	0	29*	0	-4	0	4
